Experimental data published in ChEMBL document CHEMBL2157969, “Chalcone inhibitors of the NorA efflux pump in Staphylococcus aureus whole cells and enriched everted membrane vesicles” (Bioorg Med Chem, 2012).
Calls of active or inactive are those of the source. The calls are words filed in the database; no cut-off is given here.

Columns and labels:
[1] = molecular target: T1, Quinolone resistance protein NorA (Staphylococcus aureus) (UniProt P0A0J7); assay: Inhibition of Staphylococcus aureus SA-1199B NorA expressed in Escherichia coli DH10B assessed as inhibition of Hoechst 33342 dye efflux at 10 uM after 150 to 160 secs by spectrofluorometric analysis in presence of 50 uM Mg2+
T1 sequence (whole entry): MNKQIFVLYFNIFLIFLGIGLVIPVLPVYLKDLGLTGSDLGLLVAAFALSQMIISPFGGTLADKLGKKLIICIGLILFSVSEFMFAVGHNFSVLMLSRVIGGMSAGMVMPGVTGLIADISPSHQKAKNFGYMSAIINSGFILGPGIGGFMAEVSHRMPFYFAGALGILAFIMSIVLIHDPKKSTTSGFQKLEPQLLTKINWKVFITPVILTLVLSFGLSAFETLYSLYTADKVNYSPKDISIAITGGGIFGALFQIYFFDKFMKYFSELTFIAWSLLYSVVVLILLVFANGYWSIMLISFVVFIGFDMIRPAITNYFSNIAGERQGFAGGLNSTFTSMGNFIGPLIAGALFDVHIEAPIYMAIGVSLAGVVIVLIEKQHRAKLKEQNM
Procedure, shortened: (§1)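 Everted membrane vesicles from E. coli DH10B carrying pTrcHis2C-norA, made by French press with 0.1 mM PMSF and 0.1 mg/mL DNase; pTrc99A vesicles serve as control. Vesicles at 80 µg protein/mL in 50 mM potassium HEPES, 8.5 mM NaCl, 2 mM MgCl₂, pH 7.2. Hoechst 33342 added, then Mg²⁺-ATP to energise, inhibitor at 150–160 s.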

[2] = molecular target: T1, Quinolone resistance protein NorA (Staphylococcus aureus); assay: Inhibition of Staphylococcus aureus SA-1199B NorA expressed in Escherichia coli DH10B assessed as inhibition of Hoechst 33342 dye efflux at 10 uM by spectrofluorometric analysis in presence of 50 uM Mg2+; procedure, shortened: as §1

Structure (SMILES): CC(C)[C@@H]1NC(=O)[C@H](C)OC(=O)[C@@H](C(C)C)NC(=O)[C@@H](C(C)C)OC(=O)[C@H](C(C)C)NC(=O)[C@H](C)OC(=O)[C@@H](C(C)C)NC(=O)[C@@H](C(C)C)OC(=O)[C@H](C(C)C)NC(=O)[C@H](C)OC(=O)[C@@H](C(C)C)NC(=O)[C@@H](C(C)C)OC1=O
- inhibition [1]: Active
- inhibition [2]: Active
